# A selection: hits, their analogues and other compounds. The true share with any hit is near 1.7%.
# m5-HT2A agonist = mouse HTR2A agonism via beta-arrestin recruitment; P35363; CHO-K1 mHTR2A beta-arrestin complementation, luminescence; percent of 30 µM serotonin response; activation, % at 7.6 µM; 360,000 tested, 0.66% active;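 active = activation above a run cutoff, the mean activation of all tested compounds plus 3 SD, cut at about 14% in these data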;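 also: 0% = plate median of compound wells and 100% = 30 µM serotonin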
# T cell HTS = modulates CD8 T cell binding to vesicles; response (vesicle binding), % at 7 µM; 2C CD8+ T cell-vesicle binding, flow cytometry; active compounds read low; 330,000 tested, 0.068% active;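 active = response, share of CD8 T cells binding vesicles, and their 90th percentile fluorescence all below set limits, cut at about 80% in these data, passing the limit was not always enough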;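 also: values below 100% mean blocked vesicle binding to the CD8+ T cells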
#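 material = purified 2C TCR transgenic mouse naive CD8+ T cells | controls = Unloaded micro-vesicles (low), QL9 vesicles with 0.7% DMSO (high) | detection = cytometric PE anti-B7-1 and Alexa647 anti-CD8 signals after 1% paraformaldehyde fixation | incubation = binding step 1.5 h, 37 °C, antibody labelling 20 min, ice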
# GASC-1 inh = human JMJD2C demethylase inhibition | AID 2099 | 330,000 tested, 0.069% active | GST-JMJD2C(1-420) H3K9me3 demethylation, DELFIA europium | inhibition, % at 2.35 µM;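 active = more than half of a compound's replicate wells show inhibition beyond 50%, single wells judged on their own value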;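 also: signal counts dimethyl H3K9 product captured on neutravidin plate; 0% = median of DMSO wells and 100% = 0.3 times that DMSO median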
# Target sequence (Q9H3R0 1-420 limits assumed): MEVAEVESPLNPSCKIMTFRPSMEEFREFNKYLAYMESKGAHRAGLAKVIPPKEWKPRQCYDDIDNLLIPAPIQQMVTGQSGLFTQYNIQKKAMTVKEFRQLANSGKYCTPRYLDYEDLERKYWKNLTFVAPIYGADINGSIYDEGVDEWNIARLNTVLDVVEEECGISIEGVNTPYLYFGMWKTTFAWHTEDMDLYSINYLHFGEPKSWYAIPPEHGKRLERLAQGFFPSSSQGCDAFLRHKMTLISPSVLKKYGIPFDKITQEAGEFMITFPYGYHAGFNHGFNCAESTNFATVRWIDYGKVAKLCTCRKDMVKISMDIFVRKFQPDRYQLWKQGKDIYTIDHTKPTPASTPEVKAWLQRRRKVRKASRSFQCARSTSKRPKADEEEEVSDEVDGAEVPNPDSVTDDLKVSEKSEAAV
# PP5 inh = blocks human protein phosphatase 5 activity | P53041 | purified PP5c, OMFP substrate fluorescence | inhibition, % at 6.7 µM | 320,000 tested, 0.18% active | AID 1987;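 active = inhibition above the campaign's mean inhibition across all tested compounds plus 3 SD, cut at about 9.5% in these data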;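 also: 0% = DMSO only and 100% = 100 µM cantharidin control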
# PP1 inh = PP1-alpha (human) inhibition in PP5 counter-screen; P62136; purified PP1alpha, OMFP fluorescence; inhibition, % at 6.7 µM; 320,000 tested, 0.9% active;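 active = inhibition above the mean inhibition of all tested compounds plus 3 SD, computed separately for each screening campaign, cut at about 15% in these data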
# PP5 inh confirm = confirmation of human PP5 phosphatase inhibitors; Purified PP5, fluorogenic phosphatase substrate, fluorescence; shares compounds with PP5 inh; inhibition, % at 6.7 µM; 460 tested, 22% active; AID 2331; in the data active = inhibition above about 9.5%
# PP1 inh counter = inhibits human PP1 phosphatase in PP5 counter-screen | PP1 enzyme, fluorescent phosphatase substrate | shares compounds with PP5 inh | AID 2355 | inhibition, % at 6.7 µM | 460 tested, 4% active; in the data active = inhibition above about 16%
# The depositor's hits bear a star; i = inactive; / = no result shown.
SMILES,m5-HT2A agonist,T cell HTS,GASC-1 inh,PP5 inh,PP1 inh,PP5 inh confirm,PP1 inh counter
CN(CC1CCCO1)S(=O)(=O)c1ccc(C(=O)Nc2ccc3c(c2)OCO3)cc1 (configuration not stated),2,70,11,0,-3,/,/
CCN1CCN(Cc2ccc(NC(=O)c3cc(NC(=O)c4nccnc4N)cc(OC)c3)cc2C(F)(F)F)CC1,-6,599,-10,4,-4,/,/
COC(=O)C1(C)NC(c2ccc(O)cc2)C2C(=O)N(c3ccc(F)cc3)C(=O)C21 (configuration not stated),1,178,-1,10*,-4,-7,-6
C/C(CC(=O)Nc1ccc(N(C)C)cc1)=N\NC(=O)c1ccc(Cl)cc1,-6,129,-9,2,5,/,/
O=[N+]([O-])c1cccc(-c2ccc(/C=N/NC(=S)Nc3ccccc3)o2)c1,1,154,13,5,9,/,/
COc1cccc(-c2cc(C(=O)Nc3cnn(Cc4ccc(F)cc4)c3)no2)c1,3,i,-2,14*,-3,0,-4
O=C(O)c1nnn(-c2cc(C(F)(F)F)cc(C(F)(F)F)c2)c1-c1ccccc1,0,579,-32,20*,4,-2,-2
Cc1ccc(Oc2ccc(NC(=O)c3ccco3)cc2)cc1,-4,950,-21,2,-2,/,/
Cc1c(O)ccc(C(=O)CN2CCN(c3ccccc3)CC2)c1O,-3,376,25,1,4,/,/
COC(=O)CCC(=O)OC1(C)C(=O)C=C2C=C(C3CC3)N(C3CCCC3)C=C2C1=O (configuration not stated),1,237,-1,12*,3,32*,7
O=C(N/N=C/c1cccc([N+](=O)[O-])c1)c1ccc(COc2ccccc2-c2ccccc2)cc1,1,558,-6,2,14,/,/
COc1ccc(C)c2sc(N(CCCN(C)C)C(=O)c3ccc(S(=O)(=O)N4CCc5ccccc5C4)cc3)nc12,-3,408,-3,2,5,/,/
CC(C)(C)OC(=O)NCCCC[C@H](NC(=O)c1nc[nH]c1C(=O)NC1CCN(C(=O)OC(C)(C)C)CC1)C(=O)OC(C)(C)C,1,511,-2,11*,10,9,10
CCOc1ccccc1NC(=O)C1C2C=CC(O2)C1C(=O)O (configuration not stated),5,243,6,30*,3,2,11
CCOC(=O)C1=C(CC)Nc2ccccc2N/C1=N\S(=O)(=O)c1ccccc1F,-2,168,5,2,-3,/,/
O=C(Nc1ccc(C(O)(C(F)(F)F)C(F)(F)F)cc1)c1ccc(Cl)c([N+](=O)[O-])c1,-2,141,-4,11*,5,6,6
CCc1ccccc1NC(=O)C1C2C=CC(O2)C1C(=O)O (configuration not stated),2,366,-1,21*,7,-2,4
CC(C)c1ccc(C(O)P(=O)(OCc2ccccc2)c2ccc(N(C)C)cc2)cc1 (configuration not stated),-4,932,-3,9.7*,3,5,6
COc1ccc(S(=O)(=O)N2CCN(Cc3cccc(Cl)c3)CC2)cc1,-5,518,27,2,2,/,/
O=C(N/N=C/c1ccccc1OC(F)F)NC1CCCCC1,0,133,3,11*,5,-2,-2
CC(=O)N1N=C(c2ccc3nccnc3c2)CC1c1ccccc1 (configuration not stated),-2,285,-1,1,-1,/,/
CC(C)=CC(=O)N1CCCc2ccccc21,-1,465,-3,9.7*,7,-4,-6
CC(Oc1ccc(Br)cc1)C(=O)O/N=C(\N)c1ccncc1 (configuration not stated),-9,410,5,5,1,/,/
COc1ccc(C(CNC(=O)c2cccc(Br)c2)N2CCCC2)cc1 (configuration not stated),1,326,-14,10*,-2,-3,-5
CCOC(=O)c1cccc(NC(=O)CSc2nnc(COc3ccccc3)n2CC)c1,-2,292,21,12*,-3,-5,-3
SMILES,m5-HT2A agonist,T cell HTS,GASC-1 inh,PP5 inh,PP1 inh,PP5 inh confirm,PP1 inh counter
CC(C)Nc1nc(NC(C)C)nc(C(N)=O)n1,-1,409,2,11*,0,-7,-6
COc1ccc(S(=O)(=O)Nc2cccc(F)c2C)cc1C(=O)N1CCOCC1,0,306,27,-1,-4,/,/
Cc1ccc(Cl)cc1-c1cc(C(=O)NCc2ccc(C(F)(F)F)cc2)[nH]n1,-9,/,/,/,/,/,/
CC(C)(C)OC(=O)[C@H](Cc1ccccc1)NC(=O)c1nc[nH]c1C(=O)NC1CCN(C(=O)OC(C)(C)C)CC1,14,/,-19,10*,9,10*,10
Cc1ccc(C(=O)c2cc3c(cc2[N+](=O)[O-])OCCO3)cc1,-6,256,10,1,3,/,/
O=C(NC1CCCCCC1)C1c2ccccc2C(=O)N1Cc1ccco1 (configuration not stated),-8,266,-6,11*,-1,-5,-4
CCOCCn1c(=NC(=O)CSCC(=O)Nc2cc(C)on2)sc2cc(OC)ccc21,-8,505,5,2,-6,/,/
CC(=O)Nc1ccc(Br)c(Cl)c1,-3,263,-1,11*,-2,-6,-6
Nc1ccc2c(c1)C(=O)c1ccccc1-2,-1,116,-7,3,-2,/,/
Cn1nnnc1NCc1cccc(Cl)c1Cl,-3,86,9,15*,1,-1,-3
Cc1ccc(NC(=O)Cn2c(O)c(N=NC(N)=O)c3ccccc32)cc1,0,342,18,-2,-2,/,/
O=C(O)CCCN1C(=O)C2C3CCC(O3)C2C1=O (configuration not stated),3,337,-5,17*,5,7,4
CCCOc1cc2c(C#N)c(N3CCCC3)nc(N)c2c(N)n1,5,495,7,11*,4,38*,3
COc1ccc(CCc2ccc3ccccc3n2)cc1,-4,/,/,/,/,/,/
